High-throughput results as filed in PubChem BioAssay.
STAT3 blocker: IL-6 driven STAT3 reporter inhibitors, primary screen, U3A cells, luciferase, luminescence, MLSCN library; IL-6 STAT3-luciferase reporter; host cell line lacks STAT1; inhibition, % at 5.5 µM; 190,000 tested, 0.89% active;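 active = inhibition above the mean inhibition across all screened compounds plus 3 SD, cut at about 44% in these data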;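 note: 0% = DMSO only wells and 100% = 100 µM nifuroxazide control wells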
NF-kB expr up: activators of NF-kB expression in neurons, primary screen, cell-based, HTS; 190,000 tested, 1.6% active; fold change at 12.5 µM; AID 1239, 2008; human neuronal cells, NF-kB reporter expression; stronger effect = higher value; in the data active = fold change above about 3.3
STAT1 blocker: STAT1 signaling inhibitors, primary screen, cell-based, HTS, luciferase reporter; 200,000 tested, 0.35% active; NIH 3T3 STAT1-luciferase reporter, IFN-gamma, luminescence; inhibition, % at 5.5 µM;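 active = inhibition above a set limit, the mean inhibition across all tested compounds plus 3 SD, cut at about 34% in these data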;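 note: 0% = IFN-gamma with DMSO and 100% = IFN-gamma with 300 µM nifuroxazide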
STAT3 activator: IL-6 driven STAT3 reporter potentiators, primary screen, U3A cells, luciferase, luminescence, MLSCN library | IL-6 STAT3-luciferase reporter; 100% = signal with IL-6 EC80 alone | 190,000 tested, 0.91% active | activation (% of control), % at 5.6 µM;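 active = activation above the screen-wide mean of compound activation plus 3 SD, cut at about 130% in these data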;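 note: 0% = background luminescence of wells with medium and substrate only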
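Material: STAT3-luciferase reporter U3A cells; Probe or stimulus: IL-6 (33 ng/mL); Incubation: compound pre-incubation 1 h before IL-6, then 6 h stimulation at 37 °C; Technique: luminescence from STAT3-driven luciferase reporter; Evaluation: % activation versus median of IL-6-stimulated wells; Controls: IL-6-only high control.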
STAT1 activator: STAT1 signaling activators, primary screen, cell-based, HTS, luciferase reporter. NIH 3T3 STAT1-luciferase reporter, IFN-gamma, luminescence; 100% = IFN-gamma alone, no compound. activation (% of control), % at 5.5 µM. 200,000 tested, 2.6% active. AID 932, 2007;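 active = activation above the screen-wide mean activation plus 3 SD, cut at about 130% in these data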;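 note: raw ratio to IFN-gamma control signal so 100% means no change and 0% no light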
APP 5'UTR act: activators of APP 5'UTR luciferase reporter, primary screen, SH-SY5Y cells; 190,000 tested, 1% active; SH-SY5Y APP 5'UTR luciferase reporter, luminescence; zero percent = DMSO vehicle wells; AID 1276, 2008; activation, % at 2 µM;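 active = activation above a set limit, based on mean plus 3 SD of controls, cut at about 140% in these data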
Starred values were filed as active, the others as inactive; . = no result given. Only some compounds are listed: those with a hit (about 4.9% of all), similar ones and a draw of the others.

SMILES	STAT3 blocker	NF-kB expr up	STAT1 blocker	STAT3 activator	STAT1 activator	APP 5'UTR act
O=C(Nc1nccs1)c1sc2cc(Cl)ccc2c1Cl	-34.3	3.1	-52.2	130.2	146.5*	128.2
COCCN(CCOC)S(=O)(=O)c1ccc(C(=O)Nc2sc3c(c2C(N)=O)CCCCC3)cc1	-6.4	0.52	-31.5	105.1	128.6*	90.0
COc1ccc(COc2cc(-c3cccc(OC)c3)nc3ccc(NC(C)=O)cc23)cc1	-4.2	1	-5.2	101.1	104.8	-0.1
CCCOc1ccc(OCCSc2ncccn2)cc1	12.1	4.24*	-38.5	93.5	135.2*	124.2
Cc1ccc(C(=O)COC(=O)c2ccc(Br)o2)cc1C	14.3	1.47	-14.0	91.0	112.8	6.5
COC(=O)CCC(=O)COc1ccc(OC)cc1C#N	-11.6	1.62	-33.4	112.9	130.5*	47.1
CCSc1nnc2c(n1)[nH]c1c(C)cccc12	9.9	1.62	-42.9	94.7	139.0*	31.2
CC(C)Cn1c(N)c(C=O)c(=O)[nH]c1=O	11.6	1.17	5.8	95.8	93.3	10.1
Cc1ccc(C)c2nc3sc(C(=O)N4CCOCC4)c(N)c3cc12	-1.3	1.87	-49.0	103.1	143.5*	64.0
Cn1ccnc1SCC(=O)Nc1ccc2ccccc2c1	34.6	4.38*	-36.7	73.5	140.3*	104.7
CCc1ccc(NC(=O)c2cnc3n(c2=O)CCS3)cc1	-16.8	2.76	-34.0	117.7	130.8*	40.0
Cc1ccc2nc(SCC(=O)c3c(C)[nH]c4ccccc34)[nH]c2c1	12.7	0.89	-3.5	92.2	103.1	2.7
CC(=O)c1cc2c(C)c(C(=O)c3ccccc3)oc2cc1O	34.2	4.01*	-22.7	70.6	120.2	156.4*
O=C(N/N=C/c1ccc([N+](=O)[O-])o1)c1cc(-c2cccc(Br)c2)nc2ccccc12	2.5	1.38	3.6	104.5	96.8	1.6
Cc1cc(C(=O)CN2C(=O)NC3(CCCCC3)C2=O)c(C)n1Cc1ccc2c(c1)OCO2	-4.6	1.55	-21.5	105.7	119.7	15.8
CSc1cccc(NC(=O)/C=C/c2ccc(Cl)cc2)c1	19.0	1.78	-12.2	89.2	111.2	19.7
O=C(c1cc(-c2ccncc2)nc2ccccc12)N1CCN(S(=O)(=O)/C=C/c2ccccc2)CC1	3.4	0.41	1.9	100.1	98.3	7.9
Cc1ccc(Cn2ccnc2C(=O)Nc2ccccc2)cc1	-3.8	1.12	-47.6	109.3	142.5*	85.2
COc1ccc(/C=N/Nc2ccc([N+](=O)[O-])cc2S(=O)(=O)N2CCN(C)CC2)cc1	-1.9	5.52*	-8.0	101.9	107.1	.
Cc1ccc(C)c(NC(=O)c2nc(Cl)ccc2Cl)c1	-26.1	1.2	-2.0	127.4	101.8	15.9
O=C(Nc1ccccc1)n1cc(-c2ccccn2)c(N2CCOCC2)n1	-36.3	1.89	-0.1	133.4*	99.0	8.3
O=C(Nc1ncc(Cc2ccc(SC(F)F)cc2)s1)c1ccccc1	4.3	3.58*	-22.4	101.8	120.4	-86.2
O=C1C(Cc2c[nH]c3ccccc23)NC(=S)N1Cc1ccccc1 (configuration not stated)	-12.7	0.91	-3.2	111.7	101.6	-11.7
COc1ccc(NC(=O)C=C(C)C)cc1Cl	10.6	4.65*	-27.4	93.5	125.3	152.7*
N#C/C(=C/c1ccccc1)C(=O)NCc1ccccc1	-2.9	1.04	-0.4	102.1	100.5	0.2
SMILES	STAT3 blocker	NF-kB expr up	STAT1 blocker	STAT3 activator	STAT1 activator	APP 5'UTR act
Cc1ccc(Nc2nc(CSc3nnc(-c4cccs4)o3)cs2)cc1	-0.4	1.63	-14.1	103.8	113.0	8.8
CSc1nc2ccc3nc(NC(=O)c4ccccc4)sc3c2s1	18.3	1.95	-43.3	91.7	139.2*	17.8
Clc1cccc(-c2nc(-c3ccccn3)no2)c1	80.6*	1.55	53.9*	33.2	62.7	97.1
COc1cc(/C=N/NC(=O)c2cc(-c3cccn3C)n[nH]2)cc(OC)c1OC	-31.8	0.53	1.0	134.3*	99.1	-11.2
COC(=O)CC/C(O)=C1\C(=O)CC(C)(C)CC1=NCCc1nc2ccccc2[nH]1	4.4	1.54	10.8	98.3	88.5	10.6
COc1ccc(-c2nc(C#N)c(NCc3ccc(C)cc3)o2)cc1OC	4.9	1.18	-3.8	99.0	103.5	24.8
O=C(N/N=C/c1ccc(-c2ccccc2Cl)o1)c1ccccc1	13.4	1.24	-41.6	98.2	137.2*	30.4
CCCCNC(=O)CSc1nnc(-c2c[nH]c3ccccc23)n1CC1CCCO1 (configuration not stated)	-4.2	1.18	-0.2	102.1	100.2	-4.4
CCCNC(=O)CCc1c(C)nc2nc(C)nn2c1C	-0.1	0.94	-7.9	103.0	106.2	-10.3
CC(=O)c1sc(N/N=C2\CC3CC2C(C)C3(C)C)nc1C (configuration not stated)	9.6	1.89	-37.0	96.4	131.0*	56.7
O=c1c(-c2n[nH]c(=S)n2-c2ccccc2)cccn1Cc1cccc(Cl)c1	25.7	1.08	3.9	83.2	95.1	14.7
Cc1cc2nn(-c3ccccc3)nc2cc1NC(=O)c1cccs1	-2.5	2.08	-46.6	104.8	142.7*	28.6
O=C(CCc1nc2ccccc2[nH]1)Nc1ccccc1F	.	1.22	-1.4	.	100.0	-7.6
COc1cc(C=O)ccc1OCC(=O)N1CCCC1	12.7	0.99	-10.2	95.0	107.5	-0.7
Cn1c(NC(=O)CCc2ccccc2)cc(=O)n(C)c1=O	-21.3	2.24	-42.1	121.4	138.2*	50.1
CSc1ccccc1NC(=O)Cc1ccccc1[N+](=O)[O-]	12.4	0.7	9.7	98.9	90.4	-14.4
Cc1ccc(-c2nnc(Nc3ccccc3)o2)cc1	100.6*	3.27	72.0*	20.1	34.2	98.7
Cc1nc2sc(C(c3cccs3)N3CCC(C(N)=O)CC3)c(O)n2n1 (configuration not stated)	-8.7	0.99	6.3	111.7	94.3	-0.4
O=[N+]([O-])c1cccc2ccc(/C=C/c3ccc(Cl)cc3)nc12	-23.8	2.02	-13.9	115.4	112.6	23.3
COCc1cc(CN2CCN(C)CC2)c(O)c2ncccc12	-7.3	0.82	-5.7	103.4	105.3	1.7
COc1ccc(/C=C/C(=O)Nc2cccc(C(C)=O)c2)cc1	5.1	1.96	-34.0	93.7	130.2*	49.5
Cc1ccccc1C(=O)NC(C(=O)Nc1nc2c(s1)CCCC2)C(C)C (configuration not stated)	-10.1	1.25	0.3	107.3	99.8	-17.7
COC(=O)c1cccc(COC(=O)c2cccnc2SC)c1	-0.3	3.53*	-14.2	103.3	113.0	19.1
O=C(/C=C/c1ccc2c(c1)OCO2)Nc1nc(-c2ccc(F)cc2F)cs1	21.8	1.09	3.5	83.7	96.9	0.0
Brc1cccc(-c2nnc(-c3ccccc3)o2)c1	-10.8	1.04	-34.4	109.8	131.7*	55.8
